According to ChEMBL document CHEMBL5247576, “Modulation of autophagy by the novel mitochondrial complex I inhibitor Authipyrin” (Bioorg Med Chem, 2019):
The source made the active and inactive calls. The rule behind the calls is not given here.

Assays:
[1] = system: T1, Discoidin domain-containing receptor 2 (Homo sapiens), Q16832 [N456S]; test: Inhibition of GST/His-tagged human recombinant DDR2 N456S mutant (422 to 855 residues) expressed in baculovirus expression system at 1 uM relative to control
T1 sequence (whole entry): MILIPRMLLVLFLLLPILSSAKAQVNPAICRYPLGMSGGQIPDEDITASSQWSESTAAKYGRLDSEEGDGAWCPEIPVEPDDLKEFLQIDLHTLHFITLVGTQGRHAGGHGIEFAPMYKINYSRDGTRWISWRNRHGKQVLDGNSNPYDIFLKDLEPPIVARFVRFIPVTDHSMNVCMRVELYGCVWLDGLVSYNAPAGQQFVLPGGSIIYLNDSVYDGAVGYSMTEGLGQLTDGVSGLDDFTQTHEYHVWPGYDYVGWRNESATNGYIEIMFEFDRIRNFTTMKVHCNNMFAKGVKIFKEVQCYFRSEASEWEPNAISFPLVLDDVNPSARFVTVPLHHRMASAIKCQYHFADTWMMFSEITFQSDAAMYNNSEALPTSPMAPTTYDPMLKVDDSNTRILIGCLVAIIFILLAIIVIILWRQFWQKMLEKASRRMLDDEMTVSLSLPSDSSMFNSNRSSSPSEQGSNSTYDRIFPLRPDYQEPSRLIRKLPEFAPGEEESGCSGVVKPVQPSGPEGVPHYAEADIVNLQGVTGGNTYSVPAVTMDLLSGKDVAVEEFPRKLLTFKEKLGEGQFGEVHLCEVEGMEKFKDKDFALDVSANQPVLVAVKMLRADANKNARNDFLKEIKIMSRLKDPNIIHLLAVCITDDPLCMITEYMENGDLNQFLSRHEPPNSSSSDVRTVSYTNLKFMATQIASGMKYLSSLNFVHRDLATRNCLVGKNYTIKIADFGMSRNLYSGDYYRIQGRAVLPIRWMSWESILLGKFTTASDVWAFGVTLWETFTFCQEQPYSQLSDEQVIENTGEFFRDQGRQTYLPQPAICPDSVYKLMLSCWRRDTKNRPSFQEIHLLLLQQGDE
Outline: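 Single-point kinase panel (SelectScreen) run with the compound at 1 μM. Activity is reported as percent inhibition.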

MCF7 [2] = test: Inhibition of starvation-induced autophagy in human MCF7 cells assessed as reduction of LC3-II lipidation at 1 uM in presence of chloroquine by immunoblotting analysis; format: functional, cell-based
Outline: (§1)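 Cells were starved in EBSS for the indicated times, with or without chloroquine (50 μM) and compound (1 μM). Cells were then lysed and LC3 lipidation was assessed by immunoblot. n = 3.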

MCF7 [3] = test: Inhibition of mitochondrial complex II in human MCF7 cells expressing LC3 by Seahorse XF plasma membrane permeabilizer analysis; format: cell membranes
Outline: (§2)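 MCF7/LC3 cells were permeabilized with plasma membrane permeabilizer, then given DMSO, compound (1 μM) or a complex-specific control inhibitor together with that complex's substrates. Oligomycin and antimycin A injections followed. Oxygen consumption rate was read on a Seahorse XF analyzer. Data are mean ± SD, n = 3.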

[4] = molecular target: Cyclin-dependent kinase 19 (Homo sapiens) (UniProt Q9BWU1); test: Inhibition of GST-tagged human recombinant CDK11 (1 to 795 residues) expressed in baculovirus expression system relative to control; details: concentration not given here
Chain of Cyclin-dependent kinase 19 (Homo sapiens) (Q9BWU1 whole entry, the tested form may be a part): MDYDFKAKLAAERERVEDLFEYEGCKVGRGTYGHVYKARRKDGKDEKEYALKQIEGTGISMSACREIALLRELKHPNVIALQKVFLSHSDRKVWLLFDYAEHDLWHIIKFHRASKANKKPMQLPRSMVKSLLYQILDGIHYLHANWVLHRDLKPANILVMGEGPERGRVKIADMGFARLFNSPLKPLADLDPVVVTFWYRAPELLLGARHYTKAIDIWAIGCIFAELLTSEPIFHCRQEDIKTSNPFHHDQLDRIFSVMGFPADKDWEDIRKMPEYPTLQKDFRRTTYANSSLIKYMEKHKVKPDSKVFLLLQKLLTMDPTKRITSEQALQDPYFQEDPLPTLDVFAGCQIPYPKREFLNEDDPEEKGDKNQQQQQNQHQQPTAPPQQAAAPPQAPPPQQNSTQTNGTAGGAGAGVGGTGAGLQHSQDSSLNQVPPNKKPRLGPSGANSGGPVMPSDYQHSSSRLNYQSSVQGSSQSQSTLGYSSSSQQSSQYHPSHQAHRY
Outline: (§3)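 Follow-up on kinases showing more than 50% single-point inhibition. Each kinase was screened against decreasing compound concentrations, with a top concentration of 1 μM, to derive the IC50. Percent inhibition was also reported from this dose-response series.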

[5] = Inhibition of rapamycin-induced autophagy in human MCF7 cells expressing eGFP-tagged LC3 incubated for 3 hrs in presence of chloroquine by Hoechst staining based fluorescence microscopic analysis; format: functional, cell-based
[6] = molecular target: T2, Serine/threonine-protein kinase haspin (Homo sapiens) (UniProt Q8TF76); test: Inhibition of GST-tagged human recombinant haspin (471 to 798 residues) expressed in insect cells relative to control; details: concentration not given here; outline: as §3
T2 sequence (whole entry): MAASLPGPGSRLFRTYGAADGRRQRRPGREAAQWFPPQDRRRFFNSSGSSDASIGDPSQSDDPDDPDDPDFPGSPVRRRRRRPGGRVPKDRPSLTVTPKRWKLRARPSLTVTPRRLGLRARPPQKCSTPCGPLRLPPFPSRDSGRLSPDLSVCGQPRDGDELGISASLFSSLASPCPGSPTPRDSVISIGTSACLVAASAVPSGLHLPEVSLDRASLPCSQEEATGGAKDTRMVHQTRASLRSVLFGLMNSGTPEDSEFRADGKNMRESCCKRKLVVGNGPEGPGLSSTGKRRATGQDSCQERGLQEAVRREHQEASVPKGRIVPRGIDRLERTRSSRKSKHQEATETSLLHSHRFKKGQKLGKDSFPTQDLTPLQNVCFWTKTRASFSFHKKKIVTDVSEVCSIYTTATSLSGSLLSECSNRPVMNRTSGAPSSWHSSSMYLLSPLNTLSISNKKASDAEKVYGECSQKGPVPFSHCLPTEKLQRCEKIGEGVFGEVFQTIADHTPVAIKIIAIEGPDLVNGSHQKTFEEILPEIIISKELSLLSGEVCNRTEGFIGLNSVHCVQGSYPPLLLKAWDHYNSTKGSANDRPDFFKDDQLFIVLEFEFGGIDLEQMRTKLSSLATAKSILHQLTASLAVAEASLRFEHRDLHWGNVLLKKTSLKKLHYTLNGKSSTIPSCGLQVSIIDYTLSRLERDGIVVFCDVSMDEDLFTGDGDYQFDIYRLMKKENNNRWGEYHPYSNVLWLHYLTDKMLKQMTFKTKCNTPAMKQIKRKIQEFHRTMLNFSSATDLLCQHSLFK

[7] = molecular target: T3, Inactive tyrosine-protein kinase PEAK1 (Homo sapiens, UniProt Q9H792); test: Inhibition of PEAK1 (unknown origin) relative to control; details: concentration not given here; outline: as §3
T3 sequence (Q9H792 whole entry): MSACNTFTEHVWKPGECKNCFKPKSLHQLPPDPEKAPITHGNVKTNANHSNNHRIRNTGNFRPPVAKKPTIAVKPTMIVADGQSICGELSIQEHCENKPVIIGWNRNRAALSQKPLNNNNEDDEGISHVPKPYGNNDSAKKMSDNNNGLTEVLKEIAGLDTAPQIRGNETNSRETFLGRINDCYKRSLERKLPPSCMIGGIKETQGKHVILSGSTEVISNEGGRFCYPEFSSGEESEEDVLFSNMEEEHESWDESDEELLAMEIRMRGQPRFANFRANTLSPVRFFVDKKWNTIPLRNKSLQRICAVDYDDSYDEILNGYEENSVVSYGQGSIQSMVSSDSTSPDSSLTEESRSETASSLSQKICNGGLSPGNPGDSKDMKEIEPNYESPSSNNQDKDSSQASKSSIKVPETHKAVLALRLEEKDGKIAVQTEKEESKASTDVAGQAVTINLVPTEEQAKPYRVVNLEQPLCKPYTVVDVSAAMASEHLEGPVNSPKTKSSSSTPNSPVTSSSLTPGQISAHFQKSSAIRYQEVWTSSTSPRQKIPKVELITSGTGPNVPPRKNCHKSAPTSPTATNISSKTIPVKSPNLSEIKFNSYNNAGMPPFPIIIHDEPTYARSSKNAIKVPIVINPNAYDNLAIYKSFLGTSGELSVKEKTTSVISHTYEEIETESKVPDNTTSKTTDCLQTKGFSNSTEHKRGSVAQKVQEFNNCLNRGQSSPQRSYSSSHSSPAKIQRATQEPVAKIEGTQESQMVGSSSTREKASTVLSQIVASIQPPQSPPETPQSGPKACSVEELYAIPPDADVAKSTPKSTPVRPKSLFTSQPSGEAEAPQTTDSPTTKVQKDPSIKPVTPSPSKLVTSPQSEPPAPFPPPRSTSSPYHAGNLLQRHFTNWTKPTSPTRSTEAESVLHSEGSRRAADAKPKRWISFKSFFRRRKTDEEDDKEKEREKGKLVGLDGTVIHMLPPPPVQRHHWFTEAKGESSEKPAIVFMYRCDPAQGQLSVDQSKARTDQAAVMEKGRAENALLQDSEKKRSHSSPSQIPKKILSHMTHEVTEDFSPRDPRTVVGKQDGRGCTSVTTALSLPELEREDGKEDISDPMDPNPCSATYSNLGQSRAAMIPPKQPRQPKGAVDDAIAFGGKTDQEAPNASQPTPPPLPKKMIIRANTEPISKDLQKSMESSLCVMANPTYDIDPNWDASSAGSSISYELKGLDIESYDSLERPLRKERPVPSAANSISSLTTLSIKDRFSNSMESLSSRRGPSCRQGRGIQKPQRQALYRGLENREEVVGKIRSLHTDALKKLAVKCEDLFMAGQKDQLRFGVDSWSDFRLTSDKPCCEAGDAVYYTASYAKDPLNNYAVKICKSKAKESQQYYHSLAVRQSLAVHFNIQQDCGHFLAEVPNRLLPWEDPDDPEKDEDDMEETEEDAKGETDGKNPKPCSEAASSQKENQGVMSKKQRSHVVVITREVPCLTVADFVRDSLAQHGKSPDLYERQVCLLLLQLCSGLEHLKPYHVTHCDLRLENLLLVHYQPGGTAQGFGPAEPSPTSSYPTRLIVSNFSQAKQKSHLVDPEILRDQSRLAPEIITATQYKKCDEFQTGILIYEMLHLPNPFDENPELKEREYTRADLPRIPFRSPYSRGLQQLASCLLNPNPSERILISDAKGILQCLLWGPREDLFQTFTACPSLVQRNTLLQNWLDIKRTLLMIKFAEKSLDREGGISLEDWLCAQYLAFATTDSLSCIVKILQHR

MCF7 [8] = test: Inhibition of mitochondrial complex IV in human MCF7 cells expressing LC3 by Seahorse XF plasma membrane permeabilizer analysis; format: cell membranes; outline: as §2
[9] = Inhibition of starvation-induced autophagy in human MCF7 cells expressing eGFP-tagged LC3 incubated for 3 hrs in presence of chloroquine by automated fluorescence microscopy
[10] = molecular target: T3, Inactive tyrosine-protein kinase PEAK1; test: Inhibition of PEAK1 (unknown origin); outline: as §3
MCF7 [11] = test: Inhibition of mitochondrial complex I in human MCF7 cells expressing LC3 by Seahorse XF plasma membrane permeabilizer analysis; format: cell membranes; outline: as §2
HEK-293T = test: Inhibition of starvation-induced autophagy in human HEK293T cells assessed as reduction of LC3-II lipidation at 1 uM in presence of chloroquine by immunoblotting analysis; format: functional, cell-based; outline: as §1
[12] = molecular target: T3, Inactive tyrosine-protein kinase PEAK1; test: Inhibition of PEAK1 (unknown origin) at 1 uM relative to control
Outline: (§4)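 Single-point kinase profiling run at 1 μM compound against a full kinase panel. Values are percent inhibition of kinase activity.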

HeLa = test: Inhibition of starvation-induced autophagy in human HeLa cells assessed as reduction of LC3-II lipidation at 1 uM in presence of chloroquine by immunoblotting analysis; format: functional, cell-based; outline: as §1
[13] = system: T1, Discoidin domain-containing receptor 2 (Homo sapiens), Q16832 [N456S]; test: Inhibition of GST/His-tagged human recombinant DDR2 N456S mutant (422 to 855 residues) expressed in baculovirus expression system relative to control; details: concentration not given here
Bos taurus = organism: Bos taurus; test: Inhibition of NADH-Coenyme Q reductase in bovine heart mitochondria; details: dose 0.3-10 µM
Outline: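 Isolated bovine heart mitochondria were assayed for NADH-coenzyme Q reductase activity across a dose range of compound. Rotenone served as the control inhibitor. Data are mean ± SD, n = 2.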

[14] = molecular target: Discoidin domain-containing receptor 2 (Homo sapiens, UniProt Q16832, N456S); test: Inhibition of GST/His-tagged human recombinant DDR2 N456S mutant (422 to 855 residues) expressed in baculovirus expression system
Outline: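 Kinase profiling panel (SelectScreen). The kinase was tested against decreasing concentrations of the compound, starting at a highest concentration of 1 μM, and IC50 was derived from the dose-response.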

[15] = molecular target: T2, Serine/threonine-protein kinase haspin (Homo sapiens); test: Inhibition of GST-tagged human recombinant haspin (471 to 798 residues) expressed in insect cells at 1 uM relative to control; outline: as §4
[16] = molecular target: T4, Serine/threonine-protein kinase haspin (Homo sapiens, UniProt Q8TF76); test: Inhibition of GST-tagged human recombinant haspin (471 to 798 residues) expressed in insect cells; outline: as §3
T4 sequence (Q8TF76 whole entry): T2 sequence (whole entry)

[17] = molecular target: Cyclin-dependent kinase 19 (Homo sapiens) (UniProt Q9BWU1); test: Inhibition of GST-tagged human recombinant CDK11 (1 to 795 residues) expressed in baculovirus expression system at 1 uM relative to control; outline: as §4

O=C(c1ccc2c(c1)OCCO2)C1CCN(c2ncnc3sccc23)CC1
inhibition [1]: 58%
inhibition (MCF7 [2]): Active
inhibition (MCF7 [3]): inactive
inhibition [4]: 47%
IC50 [5]: 180 nM
inhibition [6]: 33%
inhibition [7]: 68%
inhibition (MCF7 [8]): inactive
IC50 [9]: 20 nM
IC50 [10]: 620 nM
inhibition (MCF7 [11]): Active
inhibition (HEK-293T): Active
inhibition [12]: 83%
inhibition (HeLa): Active
inhibition [13]: 38%
inhibition (Bos taurus): Dose-Dependent Effect
IC50 [14]: > 1000 nM
inhibition [15]: 51%
IC50 [16]: > 1000 nM
inhibition [17]: 70%
